We go through one sequence from ChEMBL document CHEMBL1671711, “Serum and cerebrospinal fluid levels of colistin in pediatric patients” (Antimicrob Agents Chemother, 2010).

What all share (format): ADME, organism-based
Common to all, as to design: route intravenous

In data set [1] the test system is Serum. Description: Drug level in pediatric patient serum with gram-negative bacterial infection assessed as Colistin level at 4.8 mg/kg/day, iv administered every 8 hrs for 7 days measured after 30 mins by LS/MS/MS analysis. To be noted: human, in vivo, 0.5 h. Summed up: (§1)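 Blood was drawn 30 min after the end of the 20-min IV CMS infusion, given every 8 h. Serum was separated by centrifugation, stored at −80°C, and assayed by LC-MS-MS for colistin A plus B (interday CV <4.4%, accuracy within ±1.9%). Values are means of two sampling days; course 1 was sampled once.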

Data set [2] has as its system Serum. Description: Drug level in pediatric patient serum with gram-negative bacterial infection assessed as Colistin level at 10.4 mg/kg/day, iv administered every 8 hrs for 46 days measured after 30 mins by LS/MS/MS analysis. As to conditions: human, in vivo, 0.5 h. An outline of the steps:
as §1

In data set [3] the test system is Serum. The data set is described as follows: Drug level in pediatric patient serum with gram-negative bacterial infection assessed as Colistin level at 16 mg/kg/day, iv administered every 8 hrs for 93 days measured after 30 mins by LS/MS/MS analysis. To be noted: human, in vivo, 0.5 h. An outline of the steps:
as §1

Data set [4] relates to Serum. The data set is described as follows: Drug level in pediatric patient serum with gram-negative bacterial infection assessed as Colistin level at 16 mg/kg/day, iv administered every 8 hrs for 51 days measured after 30 mins by LS/MS/MS analysis. As to conditions: human, in vivo, 0.5 h. An outline of the steps:
as §1

Data set [5] deals with Serum. The data set is described as follows: Drug level in pediatric patient serum with gram-negative bacterial infection assessed as Colistin level at 18 mg/kg/day, iv administered every 8 hrs for 42 days measured after 30 mins by LS/MS/MS analysis. As to conditions: human, in vivo, 0.5 h. An outline of the steps: as §1
Data set [6] is described as follows: Drug level in pediatric patient cerebrospinal fluid with gram-negative bacterial infection assessed as Colistin level at 4.8 mg/kg/day, iv administered every 8 hrs for 7 days measured after 30 mins by LS/MS/MS analysis. As to conditions: human, in vivo, 0.5 h. An outline of the steps:
(§2)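 Children (1 month to 14 years) received CMS in 30 to 50 ml normal saline by 20-min IV infusion every 8 h. CSF was taken from EVD systems alongside blood, after the end of infusion, and stored at −80°C. It was diluted 1:1 with serum, protein-precipitated, and analysed by LC-MS-MS for colistin A plus B against standards in pH 7.4 phosphate-buffered artificial-CSF Ringer with serum. Values are means of two days; course 1 was sampled once.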

Data set [7] is described as follows: Drug level in pediatric patient cerebrospinal fluid with gram-negative bacterial infection assessed as Colistin level at 10.4 mg/kg/day, iv administered every 8 hrs for 46 days measured after 30 mins by LS/MS/MS analysis. To be noted: human, in vivo, 0.5 h. Summed up: as §2
Data set [8] can be described thus: Drug level in pediatric patient cerebrospinal fluid with gram-negative bacterial infection assessed as Colistin level at 16 mg/kg/day, iv administered every 8 hrs for 93 days measured after 30 mins by LS/MS/MS analysis. As to conditions: human, in vivo, 0.5 h. Summed up: as §2
Data set [9] can be described thus: Drug level in pediatric patient cerebrospinal fluid with gram-negative bacterial infection assessed as Colistin level at 16 mg/kg/day, iv administered every 8 hrs for 51 days measured after 30 mins by LS/MS/MS analysis. To be noted: human, in vivo, 0.5 h. An outline of the steps:
as §2

The nature of data set [10]: Drug level in pediatric patient cerebrospinal fluid with gram-negative bacterial infection assessed as Colistin level at 18 mg/kg/day, iv administered every 8 hrs for 42 days measured after 30 mins by LS/MS/MS analysis. To be noted: human, in vivo, 0.5 h. Summed up: as §2
Data set [11] has as its system Serum. Description: Drug level in pediatric patient serum with gram-negative bacterial infection before initiation of 4.8 mg/kg/day, iv administered every 8 hrs for 7 days by LS/MS/MS analysis. To be noted: human, in vivo. Summed up:
(§3)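 Trough sampling: blood was drawn immediately before the 20-min IV CMS infusion (every 8 h), and CSF was taken from EVD systems within 1 h before infusion. Samples were stored at −80°C and analysed by LC-MS-MS for colistin, and for CMS via acid hydrolysis with subtraction. CSF was diluted 1:1 with serum. Values are means of two days.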

Data set [12] has as its system Serum. Description: Drug level in pediatric patient serum with gram-negative bacterial infection before initiation of 10.4 mg/kg/day, iv administered every 8 hrs for 46 days by LS/MS/MS analysis. To be noted: human, in vivo. An outline of the steps: as §3
The subject of data set [13] is Serum. Description: Drug level in pediatric patient serum with gram-negative bacterial infection before initiation of 16 mg/kg/day, iv administered every 8 hrs for 93 days by LS/MS/MS analysis. As to conditions: human, in vivo. An outline of the steps: as §3
Data set [14] deals with Serum. Description: Drug level in pediatric patient serum with gram-negative bacterial infection before initiation of 16 mg/kg/day, iv administered every 8 hrs for 51 days by LS/MS/MS analysis. To be noted: human, in vivo. Summed up:
as §3

Data set [15] deals with Serum. The data set is described as follows: Drug level in pediatric patient serum with gram-negative bacterial infection before initiation of 18 mg/kg/day, iv administered every 8 hrs for 42 days by LS/MS/MS analysis. As to conditions: human, in vivo. An outline of the steps:
as §3

In data set [16] the test system is Serum. Description: Drug level in pediatric patient serum with gram-negative bacterial infection at 4.8 mg/kg/day, iv administered every 8 hrs for 7 days measured after 30 mins by LS/MS/MS analysis. To be noted: human, in vivo, 0.5 h. An outline of the steps: (§4)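 Serum was taken 30 min after the end of the 20-min IV CMS infusion (every 8 h) and stored at −80°C. It underwent acid hydrolysis with 1 M H2SO4 for 15–20 min, neutralisation with 1 M NaOH, and precipitation with acetonitrile containing 0.1% TFA. LC-MS-MS colistin before hydrolysis was subtracted from colistin after hydrolysis to give CMS. Values are means of two days.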

Data set [17] relates to Serum. The data set is described as follows: Drug level in pediatric patient serum with gram-negative bacterial infection at 10.4 mg/kg/day, iv administered every 8 hrs for 46 days measured after 30 mins by LS/MS/MS analysis. To be noted: human, in vivo, 0.5 h. An outline of the steps: as §4
The test system of data set [18] is Serum. The data set is described as follows: Drug level in pediatric patient serum with gram-negative bacterial infection at 16 mg/kg/day, iv administered every 8 hrs for 93 days measured after 30 mins by LS/MS/MS analysis. To be noted: human, in vivo, 0.5 h. An outline of the steps: as §4
The test system of data set [19] is Serum. The data set is described as follows: Drug level in pediatric patient serum with gram-negative bacterial infection at 16 mg/kg/day, iv administered every 8 hrs for 51 days measured after 30 mins by LS/MS/MS analysis. To be noted: human, in vivo, 0.5 h. An outline of the steps: as §4
The test system of data set [20] is Serum. Description: Drug level in pediatric patient serum with gram-negative bacterial infection at 18 mg/kg/day, iv administered every 8 hrs for 42 days measured after 30 mins by LS/MS/MS analysis. To be noted: human, in vivo, 0.5 h. An outline of the steps:
as §4

Data set [21] in a line: Drug level in pediatric patient cerebrospinal fluid with gram-negative bacterial infection before initiation of 4.8 mg/kg/day, iv administered every 8 hrs for 7 days by LS/MS/MS analysis. To be noted: human, in vivo. An outline of the steps:
as §3

A short description of data set [22]: Drug level in pediatric patient cerebrospinal fluid with gram-negative bacterial infection before initiation of 10.4 mg/kg/day, iv administered every 8 hrs for 46 days by LS/MS/MS analysis. To be noted: human, in vivo. Summed up: as §3

Regarding COLISTIN, the Drug uptake turned out to be 0.29 µg/mL with Serum [1]; 1.46 µg/mL with Serum [2]; 1.33 µg/mL in the data set on Serum [3]; 1.6 µg/mL with Serum [4]; 2.2 µg/mL in the data set on Serum [5]; 0.06 µg/mL in data set [6]. In addition, the Drug uptake in data set [7] worked out at 0.05 µg/mL; in [8], 0.46 µg/mL; in data set [9] it was 0.11 µg/mL; in data set [10], 0.07 µg/mL; with Serum [11], 0.28 µg/mL; with Serum [12], 0.84 µg/mL. In addition, the Drug uptake in the data set on Serum [13] is 0.75 µg/mL; with Serum [14], 0.93 µg/mL; with Serum [15], 6.11 µg/mL; in the data set with Serum [16] it was 2.86 µg/mL; in the data set on Serum [17], 7.9 µg/mL; with Serum [18] it was 8.41 µg/mL. In addition, the Drug uptake in the data set on Serum [19] was found to be 9.89 µg/mL; with Serum [20], 7.98 µg/mL; in data set [21] it was 0.06 µg/mL; in data set [22], 0.03 µg/mL.
